Source: PubChem BioAssay (several laboratories)
Only some compounds are listed: those with a hit (about 3.4% of all), similar ones and a draw of the others.
GPR7 antag – antagonists of human GPR7 (neuropeptides B/W receptor 1). inhibition, % at 4.4 µM. AID 1861. P48145. GPR7-expressing cells, fluorescence antagonist assay. actives 1.1% (n = 290,000); in the data active means inhibition above about 16%, passing the limit was not always enough;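 further: cells stimulated with the agonist NPW; 0% = agonist with vehicle and 100% = vehicle without agonist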
Target sequence (P48145 whole entry, looked up): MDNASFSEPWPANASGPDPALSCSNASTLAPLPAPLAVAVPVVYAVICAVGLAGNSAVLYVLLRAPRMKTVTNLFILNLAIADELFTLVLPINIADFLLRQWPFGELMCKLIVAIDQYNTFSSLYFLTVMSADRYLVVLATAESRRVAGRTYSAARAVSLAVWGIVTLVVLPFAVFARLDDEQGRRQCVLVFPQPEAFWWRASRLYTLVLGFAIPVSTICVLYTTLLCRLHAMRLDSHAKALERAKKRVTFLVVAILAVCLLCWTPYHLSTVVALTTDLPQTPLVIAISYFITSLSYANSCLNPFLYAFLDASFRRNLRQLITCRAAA
TAAR1 antag – antagonists of human TAAR1; Q96RJ0; AID 624466; CHO RD-HGA16 TAAR1, Fluo-8 calcium fluorescence, antagonist; actives 1.5% (n = 360,000); inhibition, % at 3 µM;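 active means inhibition above a per-plate cutoff, the mean inhibition of test compounds on that plate plus 3 SD, cut at about 49% in these data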;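 further: 0% = DMSO plus EC80 beta-PEA response and 100% = DMSO alone without agonist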
Target sequence (Q96RJ0 whole entry, looked up): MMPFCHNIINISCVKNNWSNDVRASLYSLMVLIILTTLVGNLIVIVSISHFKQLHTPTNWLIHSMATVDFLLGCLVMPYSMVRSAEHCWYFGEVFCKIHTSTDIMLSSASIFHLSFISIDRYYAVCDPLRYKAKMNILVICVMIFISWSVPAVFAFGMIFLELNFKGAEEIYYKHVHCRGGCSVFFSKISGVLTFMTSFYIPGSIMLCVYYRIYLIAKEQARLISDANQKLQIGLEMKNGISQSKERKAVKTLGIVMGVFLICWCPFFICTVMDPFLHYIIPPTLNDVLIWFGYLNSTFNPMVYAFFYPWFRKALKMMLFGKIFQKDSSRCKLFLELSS
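Test system: hTAAR1-expressing CHO RD-HGA16 cells, Gα16-coupled; Probe or stimulus: EC80 β-phenethylamine stimulus; Compound dosing: single nominal final test compound concentration of 3 µM; Timing: 140 s kinetic read after compound, 140 s after agonist; Signal: Fluo-8 calcium-sensitive fluorescence; Measure: % inhibition of agonist calcium response; Controls: DMSO and EC80 PEA controls.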
TRPN1 ag – agonists of zebrafish TRPN1 channel | HEK293 zebrafish TRPN1-YFP, Fluo-8 calcium fluorescence; 100% = response to 87 µM carbachol | activation, % at 3 µM | actives 0.18% (n = 220,000) | AID 1424;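 active means activation above its plate's cutoff, the mean activation of test wells on that plate plus 3 SD, cut at about 19% in these data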;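 further: 0% = DMSO alone and 100% = 87 µM carbachol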
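System: zebrafish TRPN1-YFP in HEK293 cells / Dosing: 3 µM single point / Timing: dye loading 1 h at 37 °C, then 30 min room temperature / Signal: Fluo-8 calcium fluorescence, excitation 470-495 nm, emission 515-575 nm / Read-out basis: percent activation from peak over basal fluorescence ratio, control-normalized / Control set: high carbachol 87 µM, low DMSO alone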
TRPML3 ag – agonists of human TRPML3 channel | Q8TDD5 | HEK293 TRPML3-YFP, Fluo-8 calcium fluorescence; 100% = the carbachol control signal | activation, % at 3 µM | actives 0.29% (n = 220,000);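 active means activation above its plate's cutoff, the mean activation of the plate's test wells plus 3 SD, cut at about 12% in these data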;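 further: 0% = DMSO only wells and 100% = carbachol wells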
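Test system: HEK293 cells stably carrying human TRPML3-YFP; Doses: single dose, 3 µM final nominal compound, 0.3% DMSO final; Schedule: dye loading 1 h 37 °C then 30 min ambient, 125 s read; Technique: Fluo-8 calcium fluorescence; Benchmarks: high control carbachol 87 µM, low control DMSO.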
LANA-H2B inh – blocks KSHV LANA binding to histone H2A/H2B | Q9QR71 | cell-free LANA-H2A/H2B peptide, fluorescence polarization | inhibition, % (no concentration beside the values) | actives 0.6% (n = 320,000) | AID 2629; in the data active means inhibition mostly above about 10%, no sharp cut-off; inactive means mostly below about 6.7%
TAAR1 ag – human TAAR1 agonism; activation, % at 3 µM; CHO RD-HGA16 TAAR1, Fluo-8 calcium fluorescence; vehicle wells 0%, saturating PEA agonist 100%; actives 0.99% (n = 360,000); Q96RJ0;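 active means activation above the mean activation of all test compounds in the run plus 3 SD, cut at about 38% in these data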
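Assay system – CHO-derived RD-HGA16 cells with stable Gα16 and human TAAR1 · Compound dosing – one-point dosing at 3 µM (nominal) · Incubation – 17-24 h seeding, 75 min 37 °C dye, 30 min RT · Measured by – kinetic Fluo-8 calcium fluorescence · Control set – DMSO vehicle as 0%, PEA at EC100 as 100% · Repeats – single well for each compound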
* hit, by the source's call.

C=CCN1C(=O)CSc2ccc(C(=O)NCc3ccco3)cc21 was read as GPR7 antag -1.3, TAAR1 antag 23.1, TRPN1 ag 2.6, TRPML3 ag -0.1, LANA-H2B inh -3.1 and TAAR1 ag 6.6.
For CC1(C)C2CCC(CN)C1C2 (stereo not given) the results were TAAR1 antag -7.8 and TAAR1 ag 2.4.
CCN1C[C@@H]2[C@@H]3C(=O)N(Cc4ccccc4)C(=O)[C@@H]3[C@](CC)(C1=O)N2C(=O)c1ccc(Cl)cc1 was read as TAAR1 antag 2.7 and TAAR1 ag 12.2.
Screening COc1cccc2c1C(=O)c1c(O)c3c(c(O)c1C2=O)C[C@@](O)(C(C)=O)C[C@@H]3O[C@H]1C[C@H](N)[C@H](O)[C@H](C)O1 returned GPR7 antag -6.1, TAAR1 antag -2.5, TRPN1 ag 12.7, TRPML3 ag 8.2 and TAAR1 ag 14.1.
`CCN=C1SC(C(=O)Nc2cc(Cl)cc(Cl)c2)CC(=O)N1CC` (stereo not given) gave GPR7 antag -2.0, TAAR1 antag 19.9, TRPN1 ag 1.4, TRPML3 ag 0.5, LANA-H2B inh 0.9 and TAAR1 ag 4.9.
Screening CC1OC(C2CCCCC2)Cc2[nH]c(=S)[nH]c(=O)c21 (stereo not given) returned TAAR1 antag -13.7 and TAAR1 ag 0.3.
Cc1ccc(S(=O)(=O)N2C[C@H]3n4c(=O)ccc(=O)n4C[C@H](OC(=O)NCc4ccco4)[C@@]3(O)C2)cc1 was read as TAAR1 antag -28.6 and TAAR1 ag 3.7.
For CC(C)c1cccc(-c2ccc3c(c2)S(=O)(=O)c2cccc(C(=O)NCc4ccco4)c2C3=O)c1 the results were TAAR1 antag 52.3*, LANA-H2B inh 4.6 and TAAR1 ag 11.5.
Screening CCOc1cc(NC(=S)Nc2ccccc2)c(OCC)cc1NC(=O)c1ccccc1 returned GPR7 antag -4.3, TAAR1 antag 6.3, TRPN1 ag -0.4, TRPML3 ag 76.7*, LANA-H2B inh 3.3 and TAAR1 ag 2.0.
Screening CCOC(=O)C1CCCN(c2nc3ccccc3nc2C(C#N)C(=O)OCCOC)C1 (stereo not given) returned GPR7 antag -8.2, TAAR1 antag 42.3, TRPN1 ag -0.1, TRPML3 ag 0.1, LANA-H2B inh 20.3* and TAAR1 ag 14.5.
COc1ccc([C@H]2CC(=O)C=C(c3cccc(C(C)C)c3)C2)cc1OC was read as TAAR1 antag 66.1*, LANA-H2B inh 2.6 and TAAR1 ag 5.1.
`CCN=C1SC(C(=O)Nc2ccc(OC)cc2)CC(=O)N1CC` (stereo not given) gave GPR7 antag -15.9, TAAR1 antag 54.6*, TRPN1 ag 0.7, TRPML3 ag 0.6, LANA-H2B inh 4.4 and TAAR1 ag 24.5.
Screening O=C(NC1CCCC1)C(c1ccsc1)N(Cc1ccccc1)C(=O)Cc1cccs1 (stereo not given) returned GPR7 antag 26.2, TAAR1 antag 51.8*, TRPN1 ag -1.7, TRPML3 ag -0.4, LANA-H2B inh 1.3 and TAAR1 ag 6.4.
Screening Cc1ccc(S(=O)(=O)NC(C(=O)Oc2ccc3c(C)c(Cl)c(=O)oc3c2)c2ccccc2)cc1 (stereo not given) returned GPR7 antag -6.8, TAAR1 antag 12.5, TRPN1 ag 1.2, TRPML3 ag 0.2, LANA-H2B inh 8.0 and TAAR1 ag 5.2.
Cc1ccc(C2NC(=O)c3n[nH]c(C)c32)cc1 (stereo not given) was read as TAAR1 antag -16.4 and TAAR1 ag -0.2.
`Cc1ccc(C)c(N2CCN(C(=O)C3CCN(S(=O)(=O)c4cccc5nsnc45)CC3)CC2)c1` gave GPR7 antag -11.9, TAAR1 antag 54.3*, TRPN1 ag 0.8, TRPML3 ag 0.2, LANA-H2B inh -1.2 and TAAR1 ag 14.2.
Screening C[C@@H]1CN([C@H](C)CO)C(=O)c2cc(NC(=O)Nc3ccc(C(F)(F)F)cc3)ccc2O[C@H]1CN(C)S(=O)(=O)c1ccc(Cl)cc1 returned TAAR1 antag 12.2, LANA-H2B inh active and TAAR1 ag 0.1.
O=C(NCc1ccco1)C(c1ccco1)N(Cc1cccs1)C(=O)Cn1nnc2ccccc21 (stereo not given) was read as GPR7 antag -6.5, TAAR1 antag 8.7, TRPN1 ag -1.3, TRPML3 ag -1.2, LANA-H2B inh -1.2 and TAAR1 ag 6.4.
Screening CN(C)c1ccc(/C=C(\C#N)C(=O)c2ccccc2)cc1 returned GPR7 antag 28.6*, TAAR1 antag 78.8*, TRPN1 ag 58.2*, TRPML3 ag 38.2*, LANA-H2B inh 2.7 and TAAR1 ag 104.3*.
For COc1ccccc1NC(=O)c1ccccc1-c1nc(-c2ccccc2OC)no1 the results were GPR7 antag -1.6, TAAR1 antag 51.3*, TRPN1 ag -1.3, TRPML3 ag -0.9, LANA-H2B inh 1.1 and TAAR1 ag 15.7.
For O=C(C1CCCN(S(=O)(=O)c2cccc3nsnc23)C1)N1CC=C(c2ccccc2)CC1 (stereo not given) the results were GPR7 antag 3.9, TAAR1 antag 49.8*, TRPN1 ag 3.5, TRPML3 ag 1.6, LANA-H2B inh -2.0 and TAAR1 ag 10.4.
`Cc1csc(NC(=O)CCCc2cccs2)n1` gave GPR7 antag -6.3, TAAR1 antag -13.8, TRPN1 ag -0.7, TRPML3 ag -0.3, LANA-H2B inh 181.0* and TAAR1 ag 2.1.
For Cc1ccc(Cc2c(-c3cccc(Cl)c3)nc3c(C)cc(Br)cn23)cc1 the results were TAAR1 antag -11.5 and TAAR1 ag -0.7.
COCc1nnc(SCC(=O)NCc2ccccc2)n1-c1ccccc1 was read as GPR7 antag -13.6, TAAR1 antag -0.9, TRPN1 ag 24.8*, TRPML3 ag -0.6, LANA-H2B inh -3.0 and TAAR1 ag -1.1.
For N#C/C=C/N1CCN(C(=O)c2ccco2)CC1 the results were TAAR1 antag -33.7, LANA-H2B inh -3.3 and TAAR1 ag 41.2*.
`Clc1ccc(-c2csc(NCC3CCCO3)n2)cc1` (stereo not given) gave TAAR1 antag -17.4 and TAAR1 ag -0.1.
For COc1ccc(C(C)NCCC(c2ccc(OC(C)C)cc2)c2ccccc2OC)cc1 (stereo not given) the results were GPR7 antag 23.1, TAAR1 antag 7.7, LANA-H2B inh 0.9 and TAAR1 ag 44.4*.
`Cc1ccc(C(=O)N2CCN(c3ccc(NC(=O)COc4ccccc4C)cc3)CC2)cc1` gave GPR7 antag -18.5, TAAR1 antag 54.9*, TRPN1 ag 1.2, TRPML3 ag 1.2, LANA-H2B inh 3.1 and TAAR1 ag 9.3.
Screening O=C(O)COc1ccccc1/C=N/NC(=O)CSc1nnc(-c2ccc(Cl)cc2)n1C1CCCCC1 returned GPR7 antag -13.6, TAAR1 antag -24.3, TRPN1 ag -0.1, TRPML3 ag 0.3, LANA-H2B inh -7.8 and TAAR1 ag 0.7.
`CCOC(=O)c1c(-c2ccccc2)csc1NC(=O)CCN1C(=O)c2ccccc2C1=O` gave GPR7 antag -10.3, TAAR1 antag -2.2, TRPN1 ag 1.5, TRPML3 ag 0.1, LANA-H2B inh 3.4 and TAAR1 ag 1.2.
Screening COc1cccc(C2CC(c3ccc(Cl)cc3Cl)Nc3nc(N)nn32)c1 (stereo not given) returned GPR7 antag 3.4, TAAR1 antag -0.1, TRPN1 ag 4.3, TRPML3 ag 1.9, LANA-H2B inh 10.0* and TAAR1 ag 17.3.
